Only some compounds are listed: those with a hit (about 3.7% of all), similar ones and a draw of the others.
OX1R antag-1 = OX1R (human) antagonism; O43613; OX1R-expressing cells, FRET antagonist read-out; inhibition, % at 6.6 µM; hit rate 1.8% among 330,000; in the data active means inhibition mostly above about 38%, no sharp cut-off; inactive means mostly below about 40%;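 further: 0% = agonist challenge alone and 100% = reference antagonist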
Target sequence (O43613 whole entry, looked up): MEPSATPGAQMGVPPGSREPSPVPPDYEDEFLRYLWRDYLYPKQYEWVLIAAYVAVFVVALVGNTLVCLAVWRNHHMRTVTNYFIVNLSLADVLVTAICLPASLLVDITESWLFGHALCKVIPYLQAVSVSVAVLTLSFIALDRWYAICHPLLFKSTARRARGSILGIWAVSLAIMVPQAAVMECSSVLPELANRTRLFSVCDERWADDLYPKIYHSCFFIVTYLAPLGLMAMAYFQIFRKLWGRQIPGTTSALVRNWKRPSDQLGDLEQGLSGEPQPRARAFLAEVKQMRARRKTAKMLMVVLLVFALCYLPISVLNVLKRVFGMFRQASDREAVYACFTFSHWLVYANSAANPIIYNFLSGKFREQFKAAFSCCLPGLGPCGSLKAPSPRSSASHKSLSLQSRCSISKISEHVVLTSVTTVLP
GPR7 antag = blocks human GPR7 receptor signaling | P48145 | GPR7-expressing cells, fluorescence antagonist assay | inhibition, % at 4.4 µM | hit rate 1.1% among 290,000; in the data active means inhibition above about 16%, passing the limit was not always enough;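 further: cells stimulated with the agonist NPW; 0% = agonist with vehicle and 100% = vehicle without agonist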
Target sequence (P48145 whole entry, looked up): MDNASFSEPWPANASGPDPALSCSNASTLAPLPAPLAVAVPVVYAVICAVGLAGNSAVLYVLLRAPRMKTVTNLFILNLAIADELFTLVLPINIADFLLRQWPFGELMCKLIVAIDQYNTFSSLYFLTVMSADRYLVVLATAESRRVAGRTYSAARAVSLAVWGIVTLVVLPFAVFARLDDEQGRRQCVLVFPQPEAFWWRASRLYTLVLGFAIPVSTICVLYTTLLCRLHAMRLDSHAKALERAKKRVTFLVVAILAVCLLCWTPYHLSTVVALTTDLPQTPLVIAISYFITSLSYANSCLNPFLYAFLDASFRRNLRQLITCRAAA
OX1R antag-2 = human HCRTR1 antagonism; hit rate 0.43% among 330,000; O43613; inhibition, % at 5 µM; AID 434989; CHO/OX1R cells, Fluo-8 calcium fluorescence, orexin A;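 active means inhibition above its plate's threshold, mean inhibition of all tested compounds on the plate plus 3 SD, cut at about 37% in these data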;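 further: 0% = orexin A challenge wells and 100% = SB-334867-A antagonist wells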
PGE2 EP2 inh = blocks the human prostaglandin E2 receptor EP2. hit rate 0.52% among 260,000. P43116. C6 glioma cells expressing human EP2, cAMP TR-FRET; cells stimulated with saturating PGE2. AID 1422. inhibition, % at 25 µM;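 active means percent inhibition above 40 after rounding to a whole number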;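 further: rat C6 glioma host cells with rolipram phosphodiesterase inhibitor present; the protocol text gives 20 µM as final concentration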
EP2 modulator = modulates human prostaglandin E2 receptor EP2 signaling; P43116; EP2-expressing cells, cAMP HTRF FRET, PGE2 co-stimulation; induction, % at 25 µM; hit rate 0.83% among 260,000;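 active means compounds whose cAMP rise, as percent of the full-agonist control response, exceeds 60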;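 further: rat C6 glioma line stably carrying human EP2 under a CMV promoter; the protocol text gives 20 µM as final concentration; 100% = response of wells given 1 µM PGE2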
CHO parental Ca = signal in parental CHO cells, OX1R antagonist counter-screen | parental CHO-K1, ATP-induced calcium, Fluo-8 fluorescence | inhibition, % at 5.6 µM | hit rate 0.63% among 330,000 | AID 463079;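 active means inhibition above that plate's mean sample inhibition plus 3 SD, cut at about 26% in these data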;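 further: 0% = ATP-challenged DMSO wells and 100% = DMSO wells without ATP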
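Measured by: calcium-sensitive Fluo-8 fluorescence / Test system: CHO parental line / Controls: ATP-challenged DMSO wells low, unchallenged DMSO wells high / Measure: % inhibition / Compound: single nominal dose of 5.6 µM per compound / Replicates: single well per compound, no replicates / Reagent: ATP as calcium-mobilizing challenge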
Starred values were filed as active, the others as inactive; . = no result given.

SMILES | OX1R antag-1 | GPR7 antag | OX1R antag-2 | PGE2 EP2 inh | EP2 modulator | CHO parental Ca
Cc1cc(C)nc(NS(=O)(=O)c2ccc(NC(=O)c3ccc(N4C(=O)CCC4=O)cc3)cc2)n1 | 9.5 | -12.6 | -16.1 | 5.1 | 20.1 | -6.6
O=C(NCCCO)/C(=C/c1ccc(-c2cccc([N+](=O)[O-])c2)o1)NC(=O)c1ccccc1 | 50.6* | -13.6 | -13.5 | 6.4 | -3.0 | -6.8
COc1ccc(NC(=O)C(NC(=O)CC2NC(=O)NC2=O)c2ccccc2)cc1 (centres undefined) | 2.3 | 3.1 | 3.0 | 1.4 | 4.0 | -7.8
COc1cc(NC(=O)c2ccccc2-c2ccccc2)cc(OC)c1OC | 19.9 | -13.2 | 2.3 | 6.2 | -5.8 | -11.9
COc1cccc(N=Nc2ccc(O)c3ncccc23)c1 | 10.3 | -11.1 | 49.3* | . | . | 55.5*
O=C(Nc1ccc2ccccc2n1)c1ccccc1Cl | 21.9 | 14.1 | -19.4 | . | . | -11.0
Cc1ccsc1/C=N/NC(=O)CN1CCN(Cc2ccccc2)CC1 | 16.8 | -21.4 | -22.1 | 14.6 | -9.1 | -28.0
c1cc2c3c(cccc3c1)C(N1CCCCCC1)=N2 | 26.9 | 32.3* | -0.8 | . | -12.7 | -0.5
N#CCC(=O)Nc1ccc(C(=O)OCC(=O)c2c[nH]c3ccccc23)cc1 | 38.8* | . | 19.8 | . | . | 3.9
CC(C)(C)NC(=O)Cn1nc(-c2cccs2)n(-c2ccncc2)c1=O | . | . | . | 3.4 | -15.8 | .
CN(C(=S)Nc1ccc(Oc2ccccc2)cc1)C1CCCCC1 | 33.8 | -6.5 | -7.5 | 2.3 | -29.8 | 29.3*
COc1ccc(CN(CCN(C)C)c2ncccn2)cc1 | . | . | . | 11.5 | 10.5 | .
COc1cccc2c1C(=O)c1c(O)c3c(c(O)c1C2=O)C[C@@](O)(C(=O)CO)C[C@H]3O[C@H]1C[C@@H](N)[C@H](O)[C@@H](C)O1.[W] | . | . | . | 39.8* | 15.3 | .
COc1ccccc1OCC(O)Cn1c(=N)n(CCN2CCCCC2)c2ccccc21 (centres undefined) | 13.5 | 24.8* | -9.4 | 9.0 | -20.2 | -11.8
Cc1cccc(C)c1NC(=O)CN(C)C(=O)c1cccc(S(=O)(=O)N2CCN(c3ccc(F)cc3)CC2)c1 | 31.0 | . | 1.3 | . | . | -7.9
CC(=O)SC(C[N+](=O)[O-])c1cn(C(C)=O)c2ccccc12 (centres undefined) | 27.7 | 13.7 | -19.7 | 80.9* | -9.1 | -22.1
CC(=O)Nc1nc2cccc([N+](=O)[O-])c2s1 | 73.9* | -3.1 | -8.9 | 6.1 | -20.5 | -2.2
CCN(CC)CCn1c2ccccc2c2nc3ccccc3nc21 | 66.6* | -5.2 | -2.4 | . | . | -10.7
Clc1ccc(CSc2nc3ccncc3[nH]2)cc1 | 8.5 | -14.9 | -18.7 | 11.5 | 2.8 | -1.2
COc1ccc(OC)c(-c2c3c([nH]c(=S)c2C#N)CCCC3)c1 | 10.6 | -9.5 | -13.5 | 6.1 | 26.7 | -19.3
COCCOC(=O)c1c(C)oc2ccc(NS(=O)(=O)c3ccccc3)cc12 | 14.3 | -18.8 | -9.1 | 5.3 | -38.9 | -22.7
CCC(C)N1C(=O)CCC1C(=O)N1CCN(c2ccc(F)cc2)CC1 (centres undefined) | 4.2 | -13.3 | 3.5 | . | -3.5 | -2.9
COc1ccc(OC)c(CN2CCN(C(=O)CNC(=O)c3ccc(C(C)(C)C)cc3)CC2)c1 | 10.3 | . | -20.9 | . | . | -18.0
N#Cc1cccc(NC(=O)COC(=O)c2cc(S(=O)(=O)Nc3ccccc3Cl)ccc2O)c1 | 37.9* | . | 14.7 | . | . | 3.9
CCc1ccccc1NC(=O)/C(C#N)=C\c1ccc(Sc2ccccc2)o1 | 8.8 | -0.1 | -10.8 | 12.4 | -4.3 | -26.9
SMILES | OX1R antag-1 | GPR7 antag | OX1R antag-2 | PGE2 EP2 inh | EP2 modulator | CHO parental Ca
COc1ccc(CCNC(=O)c2ccc3c(c2)N(Cc2ccccc2)CCS3)cc1OC | 57.3* | 6.3 | -12.4 | . | . | -4.0
O=c1n(Cc2ccccc2)c2cc(Cl)cnc2n1Cc1ccccc1 | 31.9 | -6.6 | -43.0 | 18.7 | 61.7* | -40.8
CCN(CC(=O)NCc1ccc(Cl)cc1)C(=O)COc1ccc(C)cc1C | 24.6 | -5.5 | -12.1 | . | . | -3.2
CCOC(=O)c1ccccc1NC(=O)Cn1c(-c2nonc2N)nc2ccccc21 | 12.6 | 20.6* | 3.6 | 16.0 | 19.8 | -6.2
Cc1cc(C(C#N)c2ccccc2F)n2ncnc2n1 (centres undefined) | 17.1 | 6.5 | -5.0 | 6.5 | 8.8 | -10.0
N#CC(C(=O)O)=C1CCCC1 | -5.0 | 3.7 | -8.2 | 17.1 | 18.4 | -4.3
O=C(Nc1ccc(Cl)cc1)c1ccc(CN2CCc3ccccc3C2)cc1 | 2.9 | 8.7 | -29.1 | . | . | -9.0
COc1ccc(Nc2ncnc3ccc([N+](=O)[O-])cc23)c(OC)c1 | 66.5* | 1.1 | -8.0 | 4.8 | -18.6 | -4.9
O=c1[nH]c2c(Br)cnc([N+](=O)[O-])c2[nH]1 | 42.8* | -7.3 | -10.4 | 3.1 | 50.1 | -6.6
CNC(=O)N1CCC(C(=O)c2c(C)c(C)c(C)c(C)c2C)CC1 | -6.5 | -16.2 | -13.3 | . | . | -9.8
Cc1nc2ccc(NC(=O)c3ccc4ccccc4n3)cc2s1 | 65.4* | -8.4 | 0.3 | 7.2 | -9.9 | -16.9
COc1ccc(N(CC(O)Cn2c(C)nc3ccccc32)S(=O)(=O)c2ccc(C)cc2)cc1 (centres undefined) | 7.7 | -3.8 | -14.0 | 19.7 | 25.9 | -26.2
NC(N)=N[C@@H]1C(O)[C@H](N=C(N)N)[C@@H](O)C(O)[C@H]1O (some centres undefined) | . | . | . | 51.3* | 1.2 | .
CC1=C(C)/C(=N\OS(=O)(=O)c2ccccc2)C=CC1=O | 149.5* | 57.9* | 74.4* | 89.0* | -79.6 | 65.4*
COc1ccccc1C(=O)N=Nc1c(O)[nH]c2ccc([N+](=O)[O-])cc12 | . | 11.1 | . | 8.9 | -45.3 | .
CCCCN1C(=O)C2ON(c3ccccc3C)C(c3ccco3)C2C1=O (centres undefined) | 7.3 | -0.5 | -0.5 | 12.0 | 63.5* | -21.4
CCCCNc1c(-c2ccc(OC)c(Sc3ccc(OC)cc3)c2)nc2ccccn12 | 48.0 | . | 40.9 | . | . | 45.1*
CSc1nc2ccc(NC(=O)NC(=O)c3c(F)cccc3F)cc2s1 | 16.7 | 18.9* | -24.4 | 10.9 | -24.8 | -7.7
O=C(Nc1cc([N+](=O)[O-])ccc1C(=O)NCCN1CCOCC1)c1ccccc1 | 75.4* | -10.7 | -5.5 | . | . | -10.4
Cc1ccc(Cl)cc1N1CCN(C(=O)c2cc3c(=O)[nH]c4ccccc4c3n2C)CC1 | 16.9 | -3.0 | 39.9 | 2.9 | 4.3 | 45.2*
COc1ccc(-c2c(C#Cc3ccsc3)c3cc(Br)ccc3n2C)cc1 | 5.9 | . | -6.3 | . | . | -5.2
OCC(CO)(CO)NCC(O)CN1c2ccccc2Sc2ccccc21 (centres undefined) | -2.6 | 1.1 | -4.1 | . | . | -7.0
O=S(=O)(Nc1cccnc1)c1cccc(C(F)(F)F)c1 | 17.2 | -12.5 | 8.5 | 6.8 | 1.4 | -7.0

Compound activity deposited in PubChem by several laboratories.
